Columns and labels:
Format in all cases: functional
Rattus norvegicus [1] = assay: Evaluated for the prolactin inhibition at the dose 50 ug/kg administered intraperitoneally; conditions: ip
Method in brief: (§1)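 Reserpinized male rats given 50 μg/kg ip; serum prolactin (ng/mL) measured by the method of Clemens et al. against vehicle controls; % inhibition from treated vs control means; mean ± SEM of 10 rats; significance versus control.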

Rattus norvegicus [2] = assay: Evaluated for the prolactin inhibition at the dose 50 ug/kg administered intraperitoneally (treatment); method in brief: as §1
Rattus norvegicus [3] = assay: Evaluated for the Average turns per first 15 minutes after administration of 1 mg/kg intraperitoneally; conditions: route intraperitoneal
Rattus norvegicus [4] = assay: Evaluated for the rat turning after administration of 1 mg/kg intraperitoneally; conditions: route intraperitoneal

`CC1=C[C@@H]2c3cccc4[nH]cc(c34)C[C@H]2N(C)C1` [AGROCLAVINE] was tested, and the inhibition in vivo at 0.05 mg/kg (Rattus norvegicus [1]) was 63%, the serum prolactin level (Rattus norvegicus [2]) was 11.7 ng/mL and the “Average turns/first 15 min” value (Rattus norvegicus [3]) was 95. For the same compound, the Rat turning (Rattus norvegicus [4]) was 100%.

`CC1=C[C@@H]2c3ccccc3CC[C@H]2N(C)C1.O=C(O)C(=O)O` [DEPYRROLO AGROCLAVINE] was tested, and the inhibition in vivo at 0.05 mg/kg (Rattus norvegicus [1]) was 9%, the serum prolactin level (Rattus norvegicus [2]) was 35.2 ng/mL and the “Average turns/first 15 min” value (Rattus norvegicus [3]) was 0. For the same compound, the Rat turning (Rattus norvegicus [4]) was 0%.

`C[C@@H](CO)NC(=O)C1C=C2c3ccccc3CC[C@H]2N(C)C1` (some centres undefined) [DEPYRROLO ERGONOVINE] was tested, and the inhibition in vivo at 0.05 mg/kg (Rattus norvegicus [1]) was -24%, the serum prolactin level (Rattus norvegicus [2]) was 28.4 ng/mL and the “Average turns/first 15 min” value (Rattus norvegicus [3]) was 0. It also gave a Rat turning (Rattus norvegicus [4]) of 0%.

With `CCCN1C[C@H](CSC)C[C@@H]2c3ccccc3CC[C@H]21.O=C(O)C(=O)O` [DEPYRROLO PERGOLIDE] the inhibition in vivo at 0.05 mg/kg (Rattus norvegicus [1]) was 35%, the serum prolactin level (Rattus norvegicus [2]) was 11.6 ng/mL and the “Average turns/first 15 min” value (Rattus norvegicus [3]) was 48. For the same compound, the Rat turning (Rattus norvegicus [4]) was 67%.

In the case of `C[C@@H](CO)NC(=O)[C@@H]1C=C2c3cccc4[nH]cc(c34)C[C@H]2N(C)C1.O=C(O)/C=C\C(=O)O` [ERGONOVINE MALEATE], the inhibition in vivo at 0.05 mg/kg (Rattus norvegicus [1]) is reported as 36%, the serum prolactin level (Rattus norvegicus [2]) is reported as 11.7 ng/mL and the “Average turns/first 15 min” value (Rattus norvegicus [3]) is reported as 0. For the same compound, the Rat turning (Rattus norvegicus [4]) was 0%.

For `CCCN1C[C@H](CSC)C[C@@H]2c3cccc4[nH]cc(c34)C[C@H]21` [PERGOLIDE], the inhibition in vivo at 0.05 mg/kg (Rattus norvegicus [1]) was 95%, the serum prolactin level (Rattus norvegicus [2]) was 1.6 ng/mL and the “Average turns/first 15 min” value (Rattus norvegicus [3]) was 102. It also gave a Rat turning (Rattus norvegicus [4]) of 100%.

Source: ChEMBL document CHEMBL1121480, “Conversion of ergolines to hexahydro- and octahydrobenzo[f]quinolines (depyrroloergolines)” (1980)
